This note sets out measurements from ChEMBL document CHEMBL3856206, “Nitroimidazole carboxamides as antiparasitic agents targeting Giardia lamblia, Entamoeba histolytica and Trichomonas vaginalis” (Eur J Med Chem, 2016).

Calls of active or inactive are those of the source. The rule behind the calls is not given here.

Series [1] can be described thus: Selectivity index, ratio of CC50 for human HepG2 cells to EC50 for metronidazole sensitive Giardia lamblia WB trophozoites.
Series [2] is described as follows: Selectivity index, ratio of CC50 for HEK293 cells to EC50 for metronidazole sensitive Giardia lamblia WB trophozoites.
Series [3] has as its system Giardia intestinalis. The series can be described thus: Potency index, ratio of metronidazole EC50 to compound EC50 for metronidazole resistant Giardia lamblia 713M3 trophozoites. Format: functional, Giardia duodenalis.
Series [4] in a line: Metabolic stability in human liver microsomes assessed as compound remaining at 5 uM after 2 hrs in presence of NADPH by LC/MS/MS analysis. The conditions noted are these: read-out: Stability. Format: ADME.
The test system of series [5] is Entamoeba histolytica. The series can be described thus: Potency index, ratio of metronidazole EC50 to compound EC50 for metronidazole sensitive Entamoeba histolytica HM-1:IMSS trophozoites. Format: functional.
The test system of series [6] is Entamoeba histolytica. Put plainly: Antiparasitic activity against metronidazole sensitive Entamoeba histolytica HM-1:IMSS trophozoites after 24 to 48 hrs under anaerobic conditions by Celltiter-Glo assay. Format: functional. In short, it runs like this:
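Axenic log-phase trophozoites in TYI-S-33 with penicillin and streptomycin, 5000 parasites per well. Tested over a final 8-point three-fold series, 0.01–25 μM. Incubated 24–48 h at 37 °C in anaerobe gas pouches. Viable cells measured by ATP bioluminescence (CellTiter-Glo) in triplicate to give EC50.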

Series [7] can be described thus: Antiparasitic activity against metronidazole sensitive Clostridium difficile 630 ATCC BAA-1382 after 24 hrs by broth microdilution method. Format: functional, Clostridioides difficile 630. The conditions noted are these: Clostridioides difficile, ATCC BAA-1382, 24 h. The essentials: (§1)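 C. difficile 630 and NAP1/027 grown anaerobically overnight in BHIS at 37 °C, diluted 40-fold, grown ~4.5 h to mid-log (OD600 0.4–0.6). Final inoculum 5 × 10^5 CFU/mL in BHIS against two-fold dilutions, 64 to 0.03 μg/mL, 3% maximum DMSO, in pre-reduced plates (5% H2, 10% CO2, 85% N2). Incubated 24 h at 37 °C. MIC is the lowest concentration without visible growth. Median of replicates reported.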

The next series deals with Clostridioides difficile. The series can be described thus: Antiparasitic activity against Clostridium difficile NAP1/027 ATCC BAA-1803 after 24 hrs by broth microdilution method. Format: functional. Particulars: NAP1/027 ATCC BAA-1803, 24 h. In short, it runs like this: as §1
A short description of series [8]: Cytotoxicity against HEK293 cells assessed as cell growth inhibition after 24 hrs by resazurin assay. The conditions noted are these: human. Format: toxicity, cell-based. The essentials: (§2)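 HEK293 (3000/well) and HepG2 (5000/well) cells cultured 24 h in DMEM with 10% FBS at 37 °C, 5% CO2. Compound dilution series added, top concentration 100 μM, 0.5% final DMSO, for 24 h. Then 5 μM resazurin added for 2 h at 37 °C. 1% Triton X-100 served as the lysis control.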

A short description of series [9]: Cytotoxicity against human HepG2 cells assessed as cell growth inhibition after 24 hrs by resazurin assay. Format: toxicity, cell-based. The essentials:
as §2

Series [10] relates to Giardia intestinalis. The series can be described thus: Potency index, ratio of metronidazole EC50 to compound EC50 for metronidazole sensitive Giardia lamblia WB trophozoites. Format: functional, Giardia duodenalis.
The nature of series [11]: Protein binding in human plasma at 5 uM after 30 min by ultrafiltration method. Format: ADME, cell-free. Particulars: 0.5 h.
Series [12] relates to Giardia intestinalis. Put plainly: Antiparasitic activity against metronidazole sensitive Giardia lamblia WB trophozoites assessed as morphological alterations at 3 times EC50 after 48 hrs under anaerobic conditions by phase contrast microscopic analysis. Format: functional. The conditions noted are these: Giardia duodenalis.

For `CN(C)C(=O)c1nc([N+](=O)[O-])cn1Cc1ccc(OC(F)(F)F)cc1`, the “Ratio CC50/EC50” value in [1] and in series [2] was >37 each time.

On to `O=C(NC1CC1)c1ncc([N+](=O)[O-])[nH]1`, for which the “Ratio CC50/EC50” value in series [1] and in [2] was >20 throughout.

As for `O=C(NCc1ccc(OC(F)(F)F)cc1)c1ncc([N+](=O)[O-])[nH]1`, the “Ratio CC50/EC50” value in [2] is >500.

As to `Cn1c([N+](=O)[O-])cnc1C(=O)N1CCCC1`, the “Ratio CC50/EC50” value in series [1] and in series [2] was >34 throughout. Moreover, the “Ratio EC50” value in the series with Giardia intestinalis [3] is reported as 3 - 12.

With `O=C(c1ncc([N+](=O)[O-])[nH]1)N1CCOCC1`, the remaining at 2 h, 5 µM in [4] came out at 100%. Also, the “Ratio CC50/EC50” value in [1] and in series [2] was >11 in each case.

As to `NNC(=O)c1nc([N+](=O)[O-])cn1Cc1ccc(OC(F)(F)F)cc1`, the “Ratio CC50/EC50” value in series [1] and in series [2] was >13 each time.

On to `Cn1c([N+](=O)[O-])cnc1C(=O)NC1CC1`, for which the “Ratio CC50/EC50” value in [1] and in series [2] was >29 throughout.

For `Cn1c([N+](=O)[O-])cnc1C(=O)NC1CCCCC1`, the “Ratio CC50/EC50” value in series [1] and in series [2] was >20 in each case. Further, the “Ratio EC50” value in the series with Giardia intestinalis [3] is given as 3 - 12.

On to `CN(C)C(=O)c1ncc([N+](=O)[O-])[nH]1`, for which the “Ratio CC50/EC50” value in series [1] and in series [2] was >12 throughout. Besides, the “Ratio EC50” value in the series on Entamoeba histolytica [5] was 2 - 3.

Turning to `O=C(NO)c1nc([N+](=O)[O-])cn1Cc1ccc(OC(F)(F)F)cc1`, in series [1], the “Ratio CC50/EC50” value is reported as >20.

For `NC(=O)c1nc([N+](=O)[O-])cn1CC1CC1`, the results for the EC50 in the series on Entamoeba histolytica [6] (read-out: EC50) and with Entamoeba histolytica [6] (read-out: pEC50 (converted)) were > 50 µM and > 50.1 µM, respectively. The MIC (in series [7]; against Clostridioides difficile) was > 64 µg/mL each time. For the same compound, the CC50 at 24 h in [8] and in [9] was > 100 µM each time.

With `O=C(NCc1ccccn1)c1ncc([N+](=O)[O-])[nH]1`, the “Ratio CC50/EC50” value in series [1] and in series [2] was >14 each time.

Turning to `Cc1ccc(CCNC(=O)c2ncc([N+](=O)[O-])n2C)cc1`, the “Ratio CC50/EC50” value in [1] and in series [2] was >36 in each case.

`Cc1ccc(CCNC(=O)c2ncc([N+](=O)[O-])[nH]2)cc1`: the “Ratio CC50/EC50” value in series [1] and in [2] was >1000 in each case. Further, the “Ratio EC50” value in the series with Entamoeba histolytica [5] was 2 - 3.

Regarding `CCOC(=O)c1nc([N+](=O)[O-])cn1Cc1ccc(OC(F)(F)F)cc1`, the “Ratio CC50/EC50” value in [1] and in series [2] was >17 throughout.

`NC(=O)c1nc([N+](=O)[O-])cn1Cc1ccc(OC(F)(F)F)cc1`: the “Ratio CC50/EC50” value in series [1] and in series [2] was >22 throughout.

Regarding `NC(=O)c1nc([N+](=O)[O-])cn1Cc1ccccn1`, the “Ratio CC50/EC50” value in series [1] and in series [2] was >3.7 in each case.

As to `O=C(c1ncc([N+](=O)[O-])[nH]1)N1CCCC1`, the “Ratio CC50/EC50” value in series [1] and in series [2] was >29 throughout.

In the case of `CN(CCO)C(=O)c1ncc([N+](=O)[O-])[nH]1`, the “Ratio CC50/EC50” value in [1] and in series [2] was >4 in each case.

On to `CNC(=O)c1nc([N+](=O)[O-])cn1Cc1ccc(OC(F)(F)F)cc1`, for which the “Ratio CC50/EC50” value in series [1] and in series [2] was >29 in each case.

For `CC(NC(=O)c1ncc([N+](=O)[O-])[nH]1)c1ccc(F)cc1` (stereo unspecified), the “Ratio CC50/EC50” value in series [1] and in series [2] was >250 throughout. Besides, the “Ratio EC50” value in the series with Entamoeba histolytica [5] was 2 - 3.

Regarding `CC(NC(=O)c1ncc([N+](=O)[O-])n1C)c1ccc(F)cc1` (stereo unspecified), the “Ratio CC50/EC50” value in [1] and in series [2] was >34 in each case. The “Ratio EC50” value in the series with Giardia intestinalis [3] is on record as 3 - 12.

Regarding `NC(=O)c1nc([N+](=O)[O-])cn1Cc1cccc(OC(F)(F)F)c1`, the “Ratio CC50/EC50” value in [1] and in series [2] was >12 in each case.

As to `Cn1c([N+](=O)[O-])cnc1C(=O)NCc1ccccn1`, the “Ratio CC50/EC50” value in series [1] and in [2] was >63 each time. For the same compound, the “Ratio EC50” value with Giardia intestinalis [10] was 4; with Giardia intestinalis [3], 3 - 12.

On to `O=C(NCc1ccc(F)cc1)c1ncc([N+](=O)[O-])[nH]1`, for which the remaining at 2 h, 5 µM in series [4] was 94%. Moreover, the PPB in [11] is listed as > 99%. The “Ratio CC50/EC50” value in series [1] and in series [2] was >250 each time. Also, in the series on Giardia intestinalis [12], the result was Active.

Consider `Cn1c([N+](=O)[O-])cnc1C(=O)N1CCOCC1`, for which the remaining at 2 h, 5 µM in [4] is 97%. In addition, the “Ratio CC50/EC50” value in series [1] and in series [2] was >63 throughout. Further, in the series on Giardia intestinalis [10], the “Ratio EC50” value came to 4.

With `CNC(=O)c1ncc([N+](=O)[O-])[nH]1`, the “Ratio CC50/EC50” value in [1] and in series [2] was >10 in each case.

With `Cn1c([N+](=O)[O-])cnc1C(=O)NCc1ccc(F)cc1`, the remaining at 2 h, 5 µM in series [4] stood at 88%. Besides, the “Ratio CC50/EC50” value in [1] and in series [2] was >29 in each case.

`O=C(NC1CCCCC1)c1ncc([N+](=O)[O-])[nH]1`: the “Ratio CC50/EC50” value in series [1] and in [2] was >167 each time. Also, the “Ratio EC50” value in the series with Entamoeba histolytica [5] is recorded as 2 - 3.

On to `O=C(NCc1cccc(OC(F)(F)F)c1)c1ncc([N+](=O)[O-])[nH]1`, for which the “Ratio CC50/EC50” value in series [1] and in series [2] was >500 throughout.

In the case of `CN(C)C(=O)c1ncc([N+](=O)[O-])n1C`, the “Ratio CC50/EC50” value in series [1] and in series [2] was >42 in each case.

As for `Cc1ncc([N+](=O)[O-])n1CCO` [METRONIDAZOLE], the remaining at 2 h, 5 µM in [4] was 100%.
